The test system of test [1] is Opioid receptors; mu/kappa/delta. The test can be described thus: Compound was tested for agonist potency against opioid receptor in guinea pig ileal longitudinal muscle expressed as IC50 of morphine divided by the compound. The test is classed as functional.
Test [2] shares this test system. In words: Compound was tested for irreversible antagonist activity against opioid receptor in mouse vas deferens at a concentration of 20 nM expressed as IC50 of morphine divided by the compound. Type of test: functional.
Test [3] has as its target T1, Opioid receptors; mu/kappa/delta (Homo sapiens) (UniProt P41145+P41143+P35372). In words: Compound was tested for irreversible antagonist activity against opioid receptor in mouse vas deferens expressed as IC50 of morphine divided by the compound (experiment 1). Type of test: functional, tissue-based. An outline of the steps:
(§1)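 Mouse vas deferens incubated 30 min with 200 nM test ligand, then washed thoroughly (20 times). Morphine and DADLE dose-response curves were rerun in the same tissue. Ratio = agonist IC50 after treatment / control IC50 in that tissue. Where the standard agonist gave under 65% response after treatment, an IC20 was estimated from the plotted dose-response curve. Means of three determinations unless otherwise noted.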

Test [4] concerns Opioid receptors; mu/kappa/delta. In words: Compound was tested for irreversible antagonist activity against opioid receptor in mouse vas deferens expressed as IC50 of DADLE divided by the compound. The test is classed as functional, tissue-based. An outline of the steps: as §1
Test [5] deals with T1, Opioid receptors; mu/kappa/delta (Homo sapiens). The test can be described thus: Compound was tested for irreversible antagonist activity against opioid receptor in mouse vas deferens expressed as IC50 of morphine divided by the compound (experiment. 2). The test is classed as functional, tissue-based. In outline: as §1
The target of test [6] is Opioid receptor (Mus musculus, UniProt P42866+P32300+P33534). The test can be described thus: Compound was tested for agonist activity against opioid receptor in mouse vas deferens preparation. Type of test: functional.
Test [7] has as its target Opioid receptor (Rattus norvegicus, UniProt P33533+P34975+P33535). The test can be described thus: The compound was tested for binding affinity against opioid receptor in rat brain membranes, using [3H]dihydromorphine as the radioligand. The test is classed as cell membranes. In outline:
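Rat forebrain was homogenised in ice-cold 0.05 M Tris-HCl pH 7.4 and washed twice by centrifugation at 4 °C. It was preincubated 10 min at 37 °C, washed again and resuspended at 10 mg/mL. Triplicate tubes held 1 nM [3H]dihydromorphine and at least seven drug concentrations, incubated 40 min at room temperature, then vacuum-filtered. Nonspecific binding was set with 10⁻⁶ M naloxone. Values are mean ± SEM of three experiments.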

A further test is filed under the species Mus musculus. The test can be described thus: Compound was tested for partial agonism in presence of morphine at conc. of 3 e-5. Type of test: functional.
For test [8], the target named is T2, Opioid receptor (Mus musculus) (UniProt P42866+P32300+P33534). The test can be described thus: Compound was tested for irreversible antagonist activity against opioid receptor in mouse vas deferens expressed as IC20 of morphine divided by the compound. The test is classed as functional, tissue-based. In outline: as §1
T2 sequence (P32300 whole entry, looked up): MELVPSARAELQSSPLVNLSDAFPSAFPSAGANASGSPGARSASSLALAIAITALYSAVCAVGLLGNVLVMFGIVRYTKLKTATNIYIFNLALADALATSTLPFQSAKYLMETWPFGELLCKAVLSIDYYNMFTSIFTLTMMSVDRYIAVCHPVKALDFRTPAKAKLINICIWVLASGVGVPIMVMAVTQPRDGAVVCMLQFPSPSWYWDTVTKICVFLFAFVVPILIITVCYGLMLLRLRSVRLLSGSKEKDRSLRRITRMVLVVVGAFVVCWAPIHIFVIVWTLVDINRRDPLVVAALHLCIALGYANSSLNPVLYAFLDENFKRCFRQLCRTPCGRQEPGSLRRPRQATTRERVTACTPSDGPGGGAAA
T2 sequence (P33534 whole entry, looked up): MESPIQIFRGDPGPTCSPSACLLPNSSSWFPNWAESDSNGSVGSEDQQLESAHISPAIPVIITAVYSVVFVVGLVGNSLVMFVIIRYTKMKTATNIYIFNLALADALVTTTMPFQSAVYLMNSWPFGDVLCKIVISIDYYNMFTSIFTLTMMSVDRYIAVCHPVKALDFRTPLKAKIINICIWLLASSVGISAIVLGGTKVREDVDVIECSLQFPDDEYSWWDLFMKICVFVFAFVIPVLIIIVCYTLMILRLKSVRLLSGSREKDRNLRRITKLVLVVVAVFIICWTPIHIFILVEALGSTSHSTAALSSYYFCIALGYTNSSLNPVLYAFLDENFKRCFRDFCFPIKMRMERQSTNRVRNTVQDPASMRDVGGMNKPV
T2 sequence (P42866 whole entry, looked up): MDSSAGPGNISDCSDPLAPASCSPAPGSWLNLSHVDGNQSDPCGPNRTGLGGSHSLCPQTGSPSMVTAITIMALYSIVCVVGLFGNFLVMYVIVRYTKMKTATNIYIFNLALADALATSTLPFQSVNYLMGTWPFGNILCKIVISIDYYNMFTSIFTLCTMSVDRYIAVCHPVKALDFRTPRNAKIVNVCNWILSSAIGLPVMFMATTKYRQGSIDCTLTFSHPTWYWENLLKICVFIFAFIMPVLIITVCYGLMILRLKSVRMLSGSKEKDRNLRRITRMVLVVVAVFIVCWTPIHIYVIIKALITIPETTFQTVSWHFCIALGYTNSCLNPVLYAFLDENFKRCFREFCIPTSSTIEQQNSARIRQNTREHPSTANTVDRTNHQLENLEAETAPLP
The target in test [9] is T1, Opioid receptors; mu/kappa/delta (Homo sapiens). In words: Compound was tested for irreversible antagonist activity against opioid receptor in mouse vas deferens at a concentration of 20 nM, expressed as IC50 of morphine divided by the compound. Type of test: functional.
The target is the same in test [10]. In words: Compound was tested for irreversible antagonist activity against opioid receptor in mouse vas deferens at a concentration of 20 nM, expressed as IC50 of nalorphine divided by the compound. Type of test: functional.
Test [11] shares this target. The test can be described thus: Compound was tested for irreversible antagonist activity against opioid receptor in mouse vas deferens, expressed as IC50 of morphine divided by the compound. The test is classed as functional. In outline:
(§2)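 Mouse vas deferens tissue incubated 30 min with test ligand at 200 nM, then washed thoroughly (20 times). Standard agonist (morphine or DADLE) IC50 redetermined and divided by control IC50 from the same tissue (treated/control ratio). Where the agonist gave under 65% response after treatment, an IC20 was estimated from the plotted dose-response curve. Means of three determinations unless otherwise noted.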

The target is the same in test [12]. In words: Compound was tested for irreversible antagonist activity against opioid receptor in mouse vas deferens, expressed as IC50 of DADLE divided by compound. The test is classed as functional. An outline of the steps:
as §2

Test [13] has the same target. The test can be described thus: Compound was tested for irreversible antagonist activity against opioid receptor in mouse vas deferens at a concentration of 100 nM, expressed as IC50 of morphine divided by the compound. The test is classed as functional.
Test [14] concerns the target T2, Opioid receptor (Mus musculus). The test can be described thus: Compound was tested for agonist activity against opioid receptor in mouse vas deferens preparation at concentration of 1E-7 M. The test is classed as functional.
Test [15] has as its target T1, Opioid receptors; mu/kappa/delta (Homo sapiens). The test can be described thus: Compound was tested for irreversible antagonist activity against opioid receptor in mouse vas deferens expressed as IC50 of morphine divided by the compound. The test is classed as functional, tissue-based. In outline:
as §1

Test [16] has the same target. The test can be described thus: Compound was tested for irreversible antagonist activity against opioid receptor in mouse vas deferens at a concentration of 200 nM, expressed as IC50 of nalorphine divided by the compound. The test is classed as functional.
In test [17] the target is Opioid receptors; mu and delta (Mus musculus) (UniProt P42866+P32300). In words: Irreversible antagonist activity against opioid receptor in mouse vas deferens at 200 nM relative to IC50 of nalorphine. Type of test: functional, tissue-based.
Chain of Opioid receptors; mu and delta (Mus musculus) (P32300 whole entry, looked up): as the sequence (P32300 whole entry, looked up) above
Chain of Opioid receptors; mu and delta (Mus musculus) (P42866 whole entry, looked up): as the sequence (P42866 whole entry, looked up) above

We go through six compounds from ChEMBL document CHEMBL1123494, “Irreversible blockage of opioid receptor types by ester homologues of beta-funaltrexamine” (J Med Chem, 1986).

Broadly, the IC50 is the concentration needed to halve the response being measured. By IC20 is commonly meant the point of the concentration-response curve where the effect stands at 20%. The inhibition is the percentage by which the read-out fell short of the control. The low end stands for a response near the control, the high end for a response far below the control.

“And” between values parts separate entries of the source, which are not always exact repeats. Equal entries are not always repeated.

T1 sequence (P35372 whole entry, looked up): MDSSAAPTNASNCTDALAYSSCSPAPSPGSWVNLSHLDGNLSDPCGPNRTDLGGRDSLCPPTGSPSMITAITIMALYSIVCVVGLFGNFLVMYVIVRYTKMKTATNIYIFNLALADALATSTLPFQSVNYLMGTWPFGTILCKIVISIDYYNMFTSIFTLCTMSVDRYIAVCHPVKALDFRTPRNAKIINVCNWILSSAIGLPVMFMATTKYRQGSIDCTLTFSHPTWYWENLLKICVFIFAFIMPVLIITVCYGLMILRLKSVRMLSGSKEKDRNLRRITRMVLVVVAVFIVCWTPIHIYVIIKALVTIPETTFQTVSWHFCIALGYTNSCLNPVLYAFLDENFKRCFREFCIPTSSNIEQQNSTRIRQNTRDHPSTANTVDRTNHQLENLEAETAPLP
T1 sequence (P41143 whole entry, looked up): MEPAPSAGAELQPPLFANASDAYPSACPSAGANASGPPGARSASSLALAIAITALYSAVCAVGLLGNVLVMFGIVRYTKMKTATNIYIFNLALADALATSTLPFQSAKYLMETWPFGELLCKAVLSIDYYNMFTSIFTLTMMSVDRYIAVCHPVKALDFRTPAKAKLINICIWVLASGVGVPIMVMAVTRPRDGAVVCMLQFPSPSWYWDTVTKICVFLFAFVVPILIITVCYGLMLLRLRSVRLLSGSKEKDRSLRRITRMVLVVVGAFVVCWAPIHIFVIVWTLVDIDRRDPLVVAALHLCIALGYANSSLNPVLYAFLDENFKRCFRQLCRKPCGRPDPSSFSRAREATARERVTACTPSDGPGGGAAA
T1 sequence (P41145 whole entry, looked up): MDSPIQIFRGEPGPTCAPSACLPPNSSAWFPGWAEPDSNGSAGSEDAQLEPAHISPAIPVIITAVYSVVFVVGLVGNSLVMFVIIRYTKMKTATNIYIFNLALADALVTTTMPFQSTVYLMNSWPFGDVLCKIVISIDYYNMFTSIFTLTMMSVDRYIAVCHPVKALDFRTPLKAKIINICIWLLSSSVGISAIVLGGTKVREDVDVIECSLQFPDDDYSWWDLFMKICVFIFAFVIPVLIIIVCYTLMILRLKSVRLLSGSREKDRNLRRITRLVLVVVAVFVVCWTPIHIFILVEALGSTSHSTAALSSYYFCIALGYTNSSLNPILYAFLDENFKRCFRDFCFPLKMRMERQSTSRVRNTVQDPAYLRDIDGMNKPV

For `O=C(/C=C/C(=O)OCCc1ccccc1)N[C@@H]1CC[C@@]2(O)C3Cc4ccc(O)c5c4C2(CCN3CC2CC2)[C@H]1O5` (some centres not stated), the Potency ratio in [1] came out at 10.4. In addition, the Ratio in test [2] was 4.84 and 2.88; in [3] it was 64.7; in [4], 3.73; in test [5] it was 24.4. The half-inhibitory concentration (IC50) turned out to be 70.1 nM at Opioid receptor [6] and 0.015 nM on Opioid receptor [7].

`CCCOC(=O)/C=C/C(=O)N[C@@H]1CC[C@@]2(O)C3Cc4ccc(O)c5c4C2(CCN3CC2CC2)[C@H]1O5` (some centres not stated): the Potency ratio in [1] worked out at 147. Also, the Ratio was 2.46 and 1.69 in test [2]; 1.52 in [4]. Moreover, the Activity in the test listed under Mus musculus is recorded as 56%. In test [8], this compound yielded an IC20 of 200 nM. Besides, the IC50 is given as 21 nM on Opioid receptor [6] and 1.56 nM at Opioid receptor [7].

For `COC(=O)/C=C/C(=O)N[C@@H]1CC[C@@]2(O)[C@H]3Cc4ccc(O)c5c4[C@@]2(CCN3CC2CC2)[C@H]1O5`, in test [1], the Potency ratio came out at 5. Moreover, the Ratio in test [9] amounted to 6; in test [10], 1.2; in test [11], 10.6; in test [12] it was 1.1; in [13], 12. Moreover, the half-inhibitory concentration (IC50) worked out at 82 nM on Opioid receptor [6] and 1.03 nM at Opioid receptor [7].

Take `O=C(/C=C/C(=O)OCc1ccccc1)N[C@@H]1CC[C@@]2(O)C3Cc4ccc(O)c5c4C2(CCN3CC2CC2)[C@H]1O5` (some centres not stated): in test [1], the Potency ratio was determined as 1.41. In addition, the Ratio in test [2] is 6.33 and 5.85; in [4], 1.39. The compound further had an inhibition in test [14] of 57%. Besides, in test [8], the 20% effect level (IC20) was put at 400 nM. Besides, the 50% inhibitory concentration (IC50) at Opioid receptor [7] amounted to 0.3 nM.

With `CCCCOC(=O)/C=C/C(=O)N[C@@H]1CC[C@@]2(O)C3Cc4ccc(O)c5c4C2(CCN3CC2CC2)[C@H]1O5` (some centres not stated), the Potency ratio in [1] came out at 66.1. The Ratio in test [2] was 5.05 and 4.42; in [15], 10; in [4] it was 1.75. In addition, the half-maximal inhibitory concentration (IC50) on Opioid receptor [6] is 7 nM; on Opioid receptor [7], 1.65 nM.

For the compound `CCOC(=O)/C=C/C(=O)N[C@@H]1CC[C@@]2(O)C3Cc4ccc(O)c5c4C2(CCN3CC2CC2)[C@H]1O5` (some centres not stated), the Potency ratio in [1] came to 16.1. The Ratio is 1.75 and 2.22 in test [2]; 2.53 in test [15]; 2.06 in test [16]; 1.24 in test [4]; 1.67 in test [17]. In addition, the IC50 is listed as 13 nM at Opioid receptor [6] and 0.64 nM at Opioid receptor [7].
